Most compounds without a hit are left out; they make up all but 1.6% or so of the library.
Rev-erbA mod = modulators of Rev-erb alpha DNA binding, primary screen, biochemical, FITC-DNA, fluorescence polarization, uHTS. Nuclear receptor subfamily 1 group D member 1 (Homo sapiens), P20393. Rev-erbα–FITC-DNA binding, 90 min. activity, % at 10 µM. 370,000 tested, 0.79% active. AID 1259318, 2017;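 active = activity above about 14%, limit read from the data; passing the limit was not always enough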
PKA-R2B activ = activators of PKA-R2B holoenzyme, primary screen, biochemical, fluorescence polarization, Cy5-IP20, human; 340,000 tested, 0.079% active; cAMP-dependent protein kinase catalytic subunit beta (Homo sapiens) + cAMP-dependent …; PKA-R2B holoenzyme dissociation; R2B truncated from residue 108, S112A mutant; 0% DMSO only, 100% 113 µM cGMP; activation, % at 11.4 µM;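 active = activation above a cutoff set at the mean over all compounds plus 3 SD, cut at about 18% in these data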;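 also: higher means more holoenzyme dissociation and a rise in polarization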
Target sequence (P31323 whole entry, looked up, other chains not shown, the tested form may be a part): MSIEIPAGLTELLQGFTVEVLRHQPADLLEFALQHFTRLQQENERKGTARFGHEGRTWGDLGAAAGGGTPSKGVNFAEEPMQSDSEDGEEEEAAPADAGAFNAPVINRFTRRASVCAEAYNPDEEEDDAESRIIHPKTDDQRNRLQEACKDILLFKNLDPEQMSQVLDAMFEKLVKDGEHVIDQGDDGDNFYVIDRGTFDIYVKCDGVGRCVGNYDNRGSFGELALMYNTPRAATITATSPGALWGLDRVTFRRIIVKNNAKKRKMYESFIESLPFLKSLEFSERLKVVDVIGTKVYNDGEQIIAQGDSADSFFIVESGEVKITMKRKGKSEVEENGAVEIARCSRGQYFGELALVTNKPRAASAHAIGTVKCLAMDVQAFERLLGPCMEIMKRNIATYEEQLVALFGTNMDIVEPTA
NR2E3 ag-1 = NR2E3 agonists in two-hybrid cells, primary screen, cell-based, luminescence, CHO-S, Gal4-NCOR/VP16-NR2E3. 360,000 tested, 0.35% active. luciferase. inhibition of corepressor binding, % at 3.98 µM;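 active = inhibition above the mean of all tested compounds plus 3 SD, cut at about 70% in these data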;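 also: higher means lower luciferase signal from less NR2E3 corepressor binding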
PKA-R1A act = activators of PKA-R1A holoenzyme, primary screen, biochemical, fluorescence polarization, Cy5-IP20, bovine R1A, mouse PKAc | cAMP-dependent protein kinase type I-alpha regulatory subunit (Bos taurus) + … | PKA-R1A dissociation; scaled: DMSO 0%, 113 µM cGMP 100% | activation, % at 11.4 µM | 340,000 tested, 0.083% active | AID 504707, 2011;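 active = percent activation above the mean of all tested compounds plus 3 SD, cut at about 19% in these data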;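 also: higher means more PKAc released from R1A so a rise in polarization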
PG9 binder = binders of HIV-1 gp120 antibody PG9, primary screen, biochemical, TR-FRET; inhibition, % at 6.7 µM; HIV-1 gp120 / PG9 antibody interaction; TR-FRET gp120-PG9 antibody binding; 360,000 tested, 0.43% active; AID 624416, 2012; in the data active = inhibition above about 8.5%
NR2E3 ag-2 = inhibitors of NR2E3-RetCOR corepressor binding, primary screen, NR2E3 agonist project, biochemical, TR-FRET, GST-NR2E3, biotin-RetCOR. Photoreceptor-specific nuclear receptor (Homo sapiens), Q9Y5X4. 1536-well. inhibition of corepressor binding, % at 4.78 µM. 320,000 tested, 0.12% active. AID 2300, 2010;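 active = percent inhibition above the cutoff of mean plus 3 SD of all tested compounds, set per screening campaign, cut at about 20% in these data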
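Material – GST-tagged NR2E3 plus biotinylated RetCOR corepressor · Quantity – NR2E3 fusion 1.35 nM · Times – 5 h incubation at 4 °C · Medium – pH 7.5 Tris-based buffer · Technique – TR-FRET, Eu(K)-anti-GST donor, streptavidin-D2 acceptor, ex 340, em 617/671 nm · Benchmarks – high control biotin, low control 0.6% DMSO · Format – 1536-well plates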
Rev-erbA confirm = modulators of Rev-erb alpha DNA binding, confirmation, biochemical, FITC-DNA, fluorescence polarization, single point; shares compounds with Rev-erbA mod; activation, % at 25 µM; 3,000 tested, 61% active; 90 min;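 active = activation at or above a set limit, or at least 3 SD above the negative control mean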
RORg DNA counter = modulation of RORgamma DNA binding, dose response, counter-screen for Rev-erb alpha modulator project, biochemical, fluorescence polarization, FITC-DNA; 910 tested, 8% active; IC50, µM; shares compounds with Rev-erbA mod; AID 1259320, 2017; purified RORgamma protein-FITC-DNA binding;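 active = Compounds whose fitted half-maximal concentration for disrupting protein-DNA binding is below 10 micromolar; the record names Rev-erb in its text, so the target is in doubt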
Large screens that a line does not name were inactive (follow-up assays come after a bar, where shown).

Cc1ccccc1CN(C)CCS(=O)(=O)c1cc(Cl)ccc1Cl	Rev-erbA mod 16.5 | Rev-erbA confirm inactive
CCc1c(C)c2ccc(O)c(CN(C)C)c2oc1=O	none
O=C(C1CC1)N1CCc2cc(S(=O)(=O)NCCCN3CCCCC3)ccc21	none
COC(=O)C1CN(Cc2ccccc2)CCS(=O)(=O)N1Cc1cn(Cc2cccc(Cl)c2)nn1 (configuration not stated)	none (no result: PKA-R2B activ, NR2E3 ag-1, PKA-R1A act, PG9 binder, NR2E3 ag-2)
O=C(c1ccccc1)N1CC[C@H]2[C@H](CCCN2Cc2ccccc2)C1	none (no result: PKA-R2B activ, NR2E3 ag-1, PKA-R1A act, PG9 binder, NR2E3 ag-2)
Cc1ccc(-c2cnc3n2CCCCC3)cc1	none
Cn1nc(C(=O)OCC(=O)NCc2ccc(Cl)cc2Cl)c2ccccc2c1=O	Rev-erbA mod 18.2 (no result: NR2E3 ag-2) | Rev-erbA confirm 20.0
Cc1ncc(CO)n1Cc1ccc(Cl)cc1	none (no result: NR2E3 ag-2)
COc1ccc2oc(=O)c(-c3cn4ccc(C)cc4n3)cc2c1	Rev-erbA mod 75.8 | Rev-erbA confirm inactive
COc1cc(OC)cc(-c2c(-c3cccs3)c3cc(-c4ccc(N(C)C)nc4)ccc3n2C)c1	Rev-erbA mod 24 | Rev-erbA confirm inactive
OC[C@@H]1CN(Cc2ccccc2)C[C@H](n2cnc3c(NCc4ccco4)ncnc32)O1	none (no result: PKA-R2B activ, PKA-R1A act, NR2E3 ag-2)
COc1ccccc1-c1ccc2c(c1)C(C)(Cc1cc(Cl)ccc1C(F)(F)F)C(=O)N2 (configuration not stated)	Rev-erbA mod 43.0 (no result: PKA-R2B activ, PKA-R1A act, NR2E3 ag-2) | Rev-erbA confirm 62.0 | RORg DNA counter inactive
O=C(Nc1nc(-c2ccccn2)cs1)c1ccc(Cl)s1	none
C[C@@H](O)[C@H](N)C(=O)O	none (no result: PKA-R2B activ, NR2E3 ag-1, PKA-R1A act, PG9 binder, NR2E3 ag-2)
CCCC(=O)Nc1ccc(-c2nc3cc(C)c(C)cc3o2)c(O)c1	Rev-erbA mod 17.1 | Rev-erbA confirm inactive
CC(C)(C)OC(=O)[C@H](Cc1ccccc1)NC(=O)c1ncn2c1c(=O)[nH]c1ccc(Br)cc12	Rev-erbA mod 168.3 (no result: NR2E3 ag-2) | Rev-erbA confirm inactive
CC(C)(C)C(=O)Nc1cc(S(=O)(=O)N2CCCCC2)ccc1N1CCCCC1	Rev-erbA mod 39 | Rev-erbA confirm 38 | RORg DNA counter inactive
CCC(=O)N1CCCC(C)(C(=O)Nc2ccc3scnc3c2)C1 (configuration not stated)	Rev-erbA mod 19 (no result: PKA-R2B activ, PKA-R1A act, NR2E3 ag-2) | Rev-erbA confirm inactive
COC(=O)c1cccc(CC2(C)C(=O)Nc3ccc(OC(F)(F)F)cc32)c1 (configuration not stated)	Rev-erbA mod 18.3 (no result: PKA-R2B activ, PKA-R1A act, NR2E3 ag-2) | Rev-erbA confirm 14.6
CCCCOc1ccc(N(CC(=O)NC2CCCCC2)C(=O)c2snc(C(N)=O)c2N)cc1	Rev-erbA mod 63.7 | Rev-erbA confirm 40.5 | RORg DNA counter inactive
COc1ccc(Cl)cc1CC1(C)C(=O)Nc2ccc(-c3ccccc3OC)cc21 (configuration not stated)	Rev-erbA mod 49.5 (no result: PKA-R2B activ, PKA-R1A act, NR2E3 ag-2) | Rev-erbA confirm 55.4 | RORg DNA counter inactive
O=C1c2[nH]nc(-c3ccccc3)c2C(c2cccc(C(F)(F)F)c2)N1c1ccccc1 (configuration not stated)	none (no result: PKA-R2B activ, NR2E3 ag-1, PKA-R1A act, NR2E3 ag-2)
COC(=O)[C@]12C[C@H](CC(=O)NCCCN3CCCC3=O)C(=O)N(Cc3cccc4ccccc34)C1=C[C@H](C(C)(C)C)O[C@@H]2C	none (no result: PKA-R2B activ, NR2E3 ag-1, PKA-R1A act, PG9 binder, NR2E3 ag-2)
O=C(CSC1=Nc2ccccc2C2CC=NN12)Nc1ccc(F)c(F)c1F (configuration not stated)	Rev-erbA mod 18 | Rev-erbA confirm inactive
COc1cc(C=Cc2nnc3c4ccccc4cnn23)cc(OC)c1OC	Rev-erbA mod 50.2 (no result: NR2E3 ag-2) | Rev-erbA confirm 36.0 | RORg DNA counter inactive
COc1cc(F)cc(-c2ccc3c(c2)c(-c2cccs2)c(-c2cc(OC)cc(OC)c2)n3C)c1	none
COC(=O)Cc1ccc2sc(-c3ccccc3)nc2c1	none
O=C(c1ccccc1)N1CCC2CCN(CCc3ccccc3)CC21 (configuration not stated)	none (no result: PKA-R2B activ, NR2E3 ag-1, PKA-R1A act, NR2E3 ag-2)
COc1ccc(-c2cc(C(F)F)n3ncc(C(=O)NCC4CCCO4)c3n2)cc1 (configuration not stated)	Rev-erbA mod 35.7 | Rev-erbA confirm inactive
O=C(N=C1N(Cc2ccccc2)C[C@]2(C=C3CCCCC3n3c(=O)n(-c4ccccc4)c(=O)n32)N1C(=O)OCc1ccccc1)c1ccccc1 (some centres not stated)	none (no result: PKA-R2B activ, NR2E3 ag-1, PKA-R1A act, PG9 binder, NR2E3 ag-2)
CCOc1ccccc1-c1nc(-c2ccc(NC(=O)Cc3ccc(OC)cc3)cc2)no1	Rev-erbA mod 43 | Rev-erbA confirm 70 | RORg DNA counter inactive
COc1ccc(-c2cc3nc(C)cc(C)n3n2)cc1	none
CCOC(=O)/C(=C/C=C1\Sc2cc(C)c(C)cc2N1CC)C(C)=O	Rev-erbA mod 31.5 (no result: NR2E3 ag-2) | Rev-erbA confirm inactive
CC(=O)c1cnc2cc(-c3ccc(Cl)cc3)nn2c1C	Rev-erbA mod 28.0 | Rev-erbA confirm inactive
NC(=O)c1nsc(C(=O)N(CC(=O)NC2CCCCC2)c2ccc(Cl)cc2)c1N	none
Cc1ccc(N/C(N)=N/c2nc(CSc3nnc(N)s3)cc(=O)[nH]2)cc1	none
COc1cc(-c2cc(-c3ccccc3)nc(SCC(=O)Nc3nccs3)c2C#N)cc(OC)c1OC	Rev-erbA mod 72.1 | Rev-erbA confirm inactive
Cc1ccc(C(=O)NC(=S)Nc2ccc(-c3cc4ccccc4oc3=O)cc2)c(C)c1	Rev-erbA mod 68 | Rev-erbA confirm 18
CCO[C@@H](Cc1ccc(OCCc2ccc(OS(C)(=O)=O)cc2)cc1)C(=O)O	none (no result: PKA-R2B activ, NR2E3 ag-1, PKA-R1A act, PG9 binder, NR2E3 ag-2)
COC(=O)CSc1nnc(-c2ccc(NS(=O)(=O)c3ccc(C)c(C)c3)cc2)o1	none (no result: PKA-R2B activ, NR2E3 ag-1, PKA-R1A act, PG9 binder, NR2E3 ag-2)

Compound activity as filed in PubChem.
